Test results as given in ChEMBL document CHEMBL1125937, “Nucleosides and nucleotides. 100. 2'-C-cyano-2'-deoxy-1-beta-D-arabinofuranosyl-cytosine (CNDAC): design of a potential mechanism-based DNA-strand-breaking antineoplastic nucleoside” (J Med Chem, 1991).
In brackets after ≈: the same amount, converted by molar mass.

What was measured:
Format in all cases: functional, cell-based
[1] = test system: MKN-28; assay: Inhibitory effect tested in vitro for the growth of Stomach adenocarcinoma MKN- 28 cell line; settings: Homo sapiens
Method in brief: (§1)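 MTT assay: tumor cells seeded at 1 × 10^4 per well, incubated 72 h with or without compound, then MTT added and OD 570 nm read. % inhibition = [1 − OD sample/OD control] × 100. IC50 is the concentration giving 50% inhibition of cell growth.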

[2] = test system: NUGC-4; assay: Inhibitory effect tested in vitro for the growth of Stomach adenocarcinoma NUGC-4 cell line; settings: Homo sapiens; method in brief: as §1
[3] = test system: PC-3; assay: Inhibitory effect tested in vitro for the growth of Lung adenocarcinoma PC-3 cell line; settings: Homo sapiens; method in brief: as §1
[4] = test system: MKN-1; assay: Inhibitory effect tested in vitro for the growth of Stomach adenocarcinoma MKN-1 cell line; settings: Homo sapiens; method in brief: as §1
[5] = test system: OST; assay: Inhibitory effect tested in vitro for the growth of Osteosarcoma OST cell line; settings: Homo sapiens; method in brief: as §1
[6] = test system: KHOS-321H; assay: Inhibitory effect tested in vitro for the growth of Osteosarcoma KHOS-321H cell line; settings: Homo sapiens; method in brief: as §1
[7] = test system: PC-9; assay: Inhibitory effect tested in vitro for the growth of Lung adenocarcinoma PC-9 cell line; settings: Homo sapiens; method in brief: as §1
[8] = test system: MKN-7; assay: Inhibitory effect tested in vitro for the growth of Stomach adenocarcinoma MKN-7 cell line; settings: Homo sapiens; method in brief: as §1
[9] = test system: PC-13; assay: Inhibitory effect tested in vitro for the growth of Lung adenocarcinoma PC-13 cell line; settings: Homo sapiens, in the assay text read “Lung large-cell carcinoma” for “Lung adenocarcinoma”; method in brief: as §1
[10] = test system: HOS-TE85; assay: Inhibitory effect tested in vitro for the growth of Osteosarcoma MNNG-HOS cell line; settings: Homo sapiens; method in brief: as §1
[11] = test system: QG-56; assay: Inhibitory effect tested in vitro for the growth of Lung squamous-cell carcinoma QG-56 cell line; settings: Homo sapiens; method in brief: as §1
[12] = test system: ST-KM-1; assay: Inhibitory effect tested in vitro for the growth of Stomach adenocarcinoma ST-KM cell line; settings: Homo sapiens; method in brief: as §1
[13] = test system: SK-ES1; assay: Inhibitory effect tested in vitro for the growth of Osteosarcoma SK-ES-1 cell line; settings: Homo sapiens; method in brief: as §1
[14] = test system: SW480; assay: Inhibitory effect tested in vitro for the growth of colon adenocarcinoma SW-480 cell line; settings: Homo sapiens; method in brief: as §1
[15] = test system: PC-8; assay: Inhibitory effect tested in vitro for the growth of Lung adenocarcinoma PC-8 cell line; settings: Homo sapiens; method in brief: as §1

`N#C[C@H]1[C@H](O)[C@@H](CO)O[C@H]1n1ccc(N)nc1=O` [TAS-109] was tested, and the IC50 [1] was 1.7 µg/mL (≈ 6.74 µM), the IC50 [2] was 5.2 µg/mL (≈ 20.6 µM) and the IC50 [3] was 5.6 µg/mL (≈ 22.2 µM). For the same molecule, the IC50 [4] was 2.1 µg/mL (≈ 8.33 µM), the IC50 [5] was 6.4 µg/mL (≈ 25.4 µM) and the IC50 [6] was 4.5 µg/mL (≈ 17.8 µM). The IC50 [7] was 4.4 µg/mL (≈ 17.4 µM), the IC50 [8] was 1.4 µg/mL (≈ 5.55 µM) and the IC50 [9] was over 100 µg/mL. For the same molecule, the IC50 [10] was 6.8 µg/mL (≈ 27 µM), the IC50 [11] was 40 µg/mL (≈ 159 µM) and the IC50 [12] was 2.8 µg/mL (≈ 11.1 µM). The IC50 [13] was 2.2 µg/mL (≈ 8.72 µM), the IC50 [14] was 0.27 µg/mL (≈ 1.07 µM) and the IC50 [15] was 4.6 µg/mL (≈ 18.2 µM).
With `Nc1ccn([C@@H]2O[C@H](CO)[C@@H](O)[C@H]2O)c(=O)n1` [CYTIDINE] the IC50 [1] was 4.5 µg/mL (≈ 18.5 µM), the IC50 [2] was over 100 µg/mL and the IC50 [3] was over 100 µg/mL. For the same molecule, the IC50 [5] was over 100 µg/mL, the IC50 [6] was 0.27 µg/mL (≈ 1.11 µM) and the IC50 [7] was 1.6 µg/mL (≈ 6.58 µM). For the same molecule, the IC50 [9] was over 100 µg/mL, the IC50 [10] was 2.6 µg/mL (≈ 10.7 µM) and the IC50 [11] was over 100 µg/mL. The IC50 [12] was over 100 µg/mL, the IC50 [13] was 0.09 µg/mL (≈ 0.37 µM) and the IC50 [14] was over 100 µg/mL. It also gave an IC50 [15] of 0.28 µg/mL (≈ 1.15 µM).
